# Source: PMC12766539 (Molecular pharmaceutics, 2022)
# How the values were obtained:
# [1] = test system: S. aureus USA300 LAC infection; assay: Invertebrate wax moth infection model; format: in vivo, Galleria mellonella; conditions: 64 mg/kg, 1×10^6 CFU/insect, 30 per group, 5 days
# Procedure, shortened: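 Galleria mellonella larvae (~250 mg; 30 per group) were injected with test compound at 64 mg/kg in phosphate buffer 2 h before infection with S. aureus USA300 at 1×10⁶ CFU/insect. Larvae were kept at room temperature and scored live or dead daily for 5 days. Survival was compared by log-rank test.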
# [2] = test system: 31 clinical strains of S. aureus (5 methicillin-susceptible, 26 resistant); assay: MIC against a panel of 31 clinical strains of S. aureus; format: cell-based, Staphylococcus aureus; conditions: ~10^5 CFU/mL, negative control
# Procedure, shortened: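 Exponential-phase bacteria were diluted to ~10⁵ CFU/mL in TSB or MHB and added to serially diluted test compound (in water). Plates were incubated at 37°C for 20 h and growth was read as absorbance at 600 nm. Water-only wells served as the untreated control and medium as the blank.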
# pUC19 plasmid = assay: DNA gel retardation experiment; format: binding; conditions: two peptide concentrations (Figure S2)
sequence,measurement,setting,value
RIVQRIKDFL [RI-10],protection of the animals from infection-caused death,[1],did not protect the animals
same,inhibitory activity at 32 μM,[2],did not show any inhibitory activity
same,DNA retardation in the well,pUC19 plasmid,unable to retard DNA
